Results taken from ChEMBL document CHEMBL1687714, “Genetic analysis of fenhexamid-resistant field isolates of the phytopathogenic fungus Botrytis cinerea” (Antimicrob Agents Chemother, 2008).
Values after ≈ are worked out from the molar mass of the structure shown. Active and inactive are the calls of the source. The calls are words filed in the database; no cut-off is given here.

Columns and labels:
Assay type in all cases: functional, organism-based
[1] = test system: Botrytis cinerea; assay: Antifungal activity against highly fenhexamid-resistant Botrytis cinerea MK5-2 assessed as inhibition of germ tube elongation after 24 hrs; details: MK5-2, 24 h
[2] = test system: Botrytis cinerea; assay: Antifungal activity against moderately to slightly fenhexamid-resistant Botrytis cinerea 453a assessed as inhibition of germ tube elongation after 24 hrs
[3] = test system: Botrytis cinerea; assay: Antifungal activity against highly fenhexamid-resistant Botrytis cinerea 05-AVB assessed as inhibition of mycelium growth measured over 5 days; details: 120 h
[4] = test system: Botrytis cinerea; assay: Antifungal activity against highly fenhexamid-resistant Botrytis cinerea 05-PV Reims assessed as inhibition of mycelium growth measured over 5 days; details: 120 h
[5] = test system: Botrytis cinerea; assay: Antifungal activity against highly fenhexamid-resistant Botrytis cinerea 223a assessed as inhibition of mycelium growth measured over 5 days; details: 120 h
[6] = test system: Botrytis cinerea; assay: Antifungal activity against highly fenhexamid-resistant Botrytis cinerea 264 assessed as inhibition of mycelium growth measured over 5 days; details: Botrytis cinerea, 264, 120 h
[7] = test system: Botrytis cinerea; assay: Antifungal activity against highly fenhexamid-resistant Botrytis cinerea 440b assessed as inhibition of mycelium growth measured over 5 days; details: 120 h
[8] = test system: Botrytis cinerea; assay: Antifungal activity against HydR3 deficient Botrytis cinerea 453 harboring TELerg F412I mutant at 1 ug/ml relative to wild-type
Procedure, shortened: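 In the dominance test, the recipient strains 453b and 286 were transformed with different erg27 alleles. Spores of the transformants were grown on YSS medium containing fenhexamid at different concentrations and 50 µg ml–1 hygromycin B. Parental strains were grown without hygromycin. Growth was scored after 7 days at 21°C.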

[9] = test system: Botrytis cinerea; assay: Antifungal activity against highly fenhexamid-resistant Botrytis cinerea 506a assessed as inhibition of germ tube elongation after 24 hrs
[10] = test system: Botrytis cinerea; assay: Antifungal activity against highly fenhexamid-resistant Botrytis cinerea 520a assessed as inhibition of germ tube elongation after 24 hrs

CC1(C(=O)Nc2ccc(O)c(Cl)c2Cl)CCCCC1 [FENHEXAMID]
EC50 [1]: > 5 µg/mL
EC50 [2]: 3 µg/mL (≈ 9.93 µM)
EC50 [3]: 5 µg/mL (≈ 16.5 µM)
EC50 [4]: > 10 µg/mL
EC50 [5]: > 10 µg/mL
EC50 [6]: > 10 µg/mL
EC50 [7]: > 10 µg/mL
Activity [8]: inactive
EC50 [9]: > 10 µg/mL
EC50 [10]: 10 µg/mL (≈ 33.1 µM)
